Results published in ChEMBL document CHEMBL1149106, “Design, synthesis, and evaluation of aza-peptide epoxides as selective and potent inhibitors of caspases-1, -3, -6, and -8” (J Med Chem, 2004).

biological target: T1, Caspase-1 (Homo sapiens) (UniProt P29466); test: Second-order inhibition rate of caspase-1 was determined by progress curve method
T1 sequence (whole entry): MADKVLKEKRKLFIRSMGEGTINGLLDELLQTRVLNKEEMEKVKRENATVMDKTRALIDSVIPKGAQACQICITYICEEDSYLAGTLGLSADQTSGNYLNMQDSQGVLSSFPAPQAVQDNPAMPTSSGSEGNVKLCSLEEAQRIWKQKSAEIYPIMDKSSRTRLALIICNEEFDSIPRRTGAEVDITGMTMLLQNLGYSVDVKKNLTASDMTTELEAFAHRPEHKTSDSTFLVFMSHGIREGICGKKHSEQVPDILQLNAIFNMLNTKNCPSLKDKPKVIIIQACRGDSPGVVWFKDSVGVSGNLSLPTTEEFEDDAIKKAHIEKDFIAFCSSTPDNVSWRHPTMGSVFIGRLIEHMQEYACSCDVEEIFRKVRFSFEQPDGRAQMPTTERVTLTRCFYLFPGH
Summary of the method: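 Caspase-1 assay buffer: 100 mM HEPES, 0.5 mM EDTA, 20% (v/v) glycerol, 5 mM DTT, pH 7.5. Substrate: Ac-YVAD-AMC.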

Row | SMILES | k2 [M⁻¹ s⁻¹]
1 | CC(C)C[C@H](NC(=O)OCc1ccccc1)C(=O)NC(CCC(=O)O)C(=O)N[C@H](C(=O)NN(CC(=O)O)C(=O)[C@H]1O[C@@H]1C(=O)OCc1ccccc1)[C@@H](C)O (some centres not stated) | 43500
2 | CC(C)C[C@H](NC(=O)[C@H]1O[C@@H]1C(=O)N(CC(=O)O)NC(=O)[C@H](C)NC(=O)[C@@H](NC(=O)CCc1ccccc1)C(C)C)C(N)=O | 26100
3 | CC(C)[C@H](NC(=O)[C@H](CCC(=O)O)NC(=O)OCc1ccccc1)C(=O)NN(CC(=O)O)C(=O)[C@@H]1O[C@H]1C(=O)N[C@@H](Cc1ccccc1)C(N)=O | 1040
4 | CC(C)[C@H](NC(=O)C(CCC(=O)O)NC(=O)[C@H](CC(=O)O)NC(=O)OCc1ccccc1)C(=O)NN(CC(=O)O)C(=O)[C@H]1O[C@@H]1C(=O)NCc1ccccc1 (some centres not stated) | 25400
5 | CC(C)[C@H](NC(=O)CCc1ccccc1)C(=O)N[C@@H](C)C(=O)NN(CC(=O)O)C(=O)[C@H]1O[C@@H]1C(=O)N[C@@H](Cc1ccc(O)cc1)C(N)=O | 3250
6 | CC(C)[C@H](NC(=O)CCc1ccccc1)C(=O)N[C@@H](C)C(=O)NN(CC(=O)O)C(=O)[C@H]1O[C@@H]1C(=O)N[C@@H](C)C(=O)NCc1ccccc1 | 13400
7 | CC(C)[C@H](NC(=O)CCc1ccccc1)C(=O)N[C@@H](C)C(=O)NN(CC(=O)O)C(=O)[C@H]1O[C@@H]1C(=O)OCCc1ccccc1 | 56600
8 | CC[C@H](C)[C@H](NC(=O)OCc1ccccc1)C(=O)N[C@@H](CCC(=O)O)C(=O)N[C@H](C(=O)NN(CC(=O)O)C(=O)[C@@H]1O[C@H]1C(=O)OCc1ccccc1)[C@@H](C)O | 13000
9 | CC[C@H](C)[C@H](NC(=O)OCc1ccccc1)C(=O)N[C@@H](CCC(=O)O)C(=O)N[C@H](C(=O)NN(CC(=O)O)C(=O)[C@@H]1O[C@H]1C(=O)NCc1ccccc1)[C@@H](C)O | 18100
10 | CC(C)[C@H](NC(=O)C(CCC(=O)O)NC(=O)[C@H](CC(=O)O)NC(=O)OCc1ccccc1)C(=O)NN(CC(=O)O)C(=O)[C@H]1O[C@@H]1C(=O)OCc1ccccc1 (some centres not stated) | 54700
11 | CC(C)[C@H](NC(=O)CCc1ccccc1)C(=O)N[C@@H](C)C(=O)NN(CC(=O)O)C(=O)[C@H]1O[C@@H]1C(=O)NCc1ccccc1 | 65900
12 | CC(C)[C@H](NC(=O)CCc1ccccc1)C(=O)N[C@@H](C)C(=O)NN(CC(=O)O)C(=O)[C@H]1O[C@@H]1C(=O)N[C@@H](Cc1ccccc1)C(N)=O | 32700

biological target: T2, Caspase-3 (Homo sapiens) (UniProt P42574); test: Second-order inhibition rate of caspase-3 was determined by progress curve method
T2 sequence (whole entry): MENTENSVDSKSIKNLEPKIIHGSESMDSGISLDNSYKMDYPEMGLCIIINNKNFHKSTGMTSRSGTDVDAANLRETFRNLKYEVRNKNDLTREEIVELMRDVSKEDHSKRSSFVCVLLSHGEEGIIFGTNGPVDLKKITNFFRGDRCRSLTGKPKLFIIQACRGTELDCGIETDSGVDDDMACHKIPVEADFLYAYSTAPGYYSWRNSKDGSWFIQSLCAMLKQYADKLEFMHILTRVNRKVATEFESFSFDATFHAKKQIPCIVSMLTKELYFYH
Summary of the method: (§1)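 Caspases-3, -6 and -8 were assayed in 50 mM HEPES, 100 mM NaCl, 0.1% (w/v) CHAPS, 10% (w/v) sucrose and 10 mM DTT, pH 7.4. Substrate: Cbz-DEVD-AFC or Cbz-DEVD-AMC.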

Row | SMILES | k2 [M⁻¹ s⁻¹]
13 | CC(C)C[C@H](NC(=O)OCc1ccccc1)C(=O)NC(CCC(=O)O)C(=O)N[C@H](C(=O)NN(CC(=O)O)C(=O)[C@H]1O[C@@H]1C(=O)OCc1ccccc1)[C@@H](C)O (some centres not stated) | 3520
14 | CC(C)C[C@H](NC(=O)[C@H]1O[C@@H]1C(=O)N(CC(=O)O)NC(=O)[C@H](C)NC(=O)[C@@H](NC(=O)CCc1ccccc1)C(C)C)C(N)=O | 420
15 | CC(C)[C@H](NC(=O)[C@H](CCC(=O)O)NC(=O)OCc1ccccc1)C(=O)NN(CC(=O)O)C(=O)[C@@H]1O[C@H]1C(=O)N[C@@H](Cc1ccccc1)C(N)=O | 470
16 | CC(C)[C@H](NC(=O)C(CCC(=O)O)NC(=O)[C@H](CC(=O)O)NC(=O)OCc1ccccc1)C(=O)NN(CC(=O)O)C(=O)[C@H]1O[C@@H]1C(=O)NCc1ccccc1 (some centres not stated) | 1.09e+06
17 | CC(C)[C@H](NC(=O)CCc1ccccc1)C(=O)N[C@@H](C)C(=O)NN(CC(=O)O)C(=O)[C@H]1O[C@@H]1C(=O)N[C@@H](Cc1ccc(O)cc1)C(N)=O | 87
18 | CC(C)[C@H](NC(=O)CCc1ccccc1)C(=O)N[C@@H](C)C(=O)NN(CC(=O)O)C(=O)[C@H]1O[C@@H]1C(=O)N[C@@H](C)C(=O)NCc1ccccc1 | 260
19 | CC(C)[C@H](NC(=O)CCc1ccccc1)C(=O)N[C@@H](C)C(=O)NN(CC(=O)O)C(=O)[C@H]1O[C@@H]1C(=O)OCCc1ccccc1 | 2110
20 | CC[C@H](C)[C@H](NC(=O)OCc1ccccc1)C(=O)N[C@@H](CCC(=O)O)C(=O)N[C@H](C(=O)NN(CC(=O)O)C(=O)[C@@H]1O[C@H]1C(=O)OCc1ccccc1)[C@@H](C)O | 3110
21 | CC[C@H](C)[C@H](NC(=O)OCc1ccccc1)C(=O)N[C@@H](CCC(=O)O)C(=O)N[C@H](C(=O)NN(CC(=O)O)C(=O)[C@@H]1O[C@H]1C(=O)NCc1ccccc1)[C@@H](C)O | 6500
22 | CC(C)[C@H](NC(=O)C(CCC(=O)O)NC(=O)[C@H](CC(=O)O)NC(=O)OCc1ccccc1)C(=O)NN(CC(=O)O)C(=O)[C@H]1O[C@@H]1C(=O)OCc1ccccc1 (some centres not stated) | 1.91e+06
23 | CC(C)[C@H](NC(=O)CCc1ccccc1)C(=O)N[C@@H](C)C(=O)NN(CC(=O)O)C(=O)[C@H]1O[C@@H]1C(=O)NCc1ccccc1 | 1610
24 | CC(C)[C@H](NC(=O)CCc1ccccc1)C(=O)N[C@@H](C)C(=O)NN(CC(=O)O)C(=O)[C@H]1O[C@@H]1C(=O)N[C@@H](Cc1ccccc1)C(N)=O | 625

biological target: T3, Caspase-6 (Homo sapiens) (UniProt P55212); test: Second-order inhibition rate of caspase-6 was determined by progress curve method; summary of the method: as §1
T3 sequence (whole entry): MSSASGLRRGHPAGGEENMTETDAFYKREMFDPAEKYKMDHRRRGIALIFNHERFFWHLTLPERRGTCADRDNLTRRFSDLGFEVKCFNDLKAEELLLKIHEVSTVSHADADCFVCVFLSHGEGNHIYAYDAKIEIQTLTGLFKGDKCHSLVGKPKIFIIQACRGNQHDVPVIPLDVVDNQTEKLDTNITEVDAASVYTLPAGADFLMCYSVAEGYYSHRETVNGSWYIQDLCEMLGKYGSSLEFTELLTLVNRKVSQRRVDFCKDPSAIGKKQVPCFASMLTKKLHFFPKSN

Row | SMILES | k2 [M⁻¹ s⁻¹]
25 | CC(C)C[C@H](NC(=O)OCc1ccccc1)C(=O)NC(CCC(=O)O)C(=O)N[C@H](C(=O)NN(CC(=O)O)C(=O)[C@H]1O[C@@H]1C(=O)OCc1ccccc1)[C@@H](C)O (some centres not stated) | 10300
26 | CC(C)C[C@H](NC(=O)[C@H]1O[C@@H]1C(=O)N(CC(=O)O)NC(=O)[C@H](C)NC(=O)[C@@H](NC(=O)CCc1ccccc1)C(C)C)C(N)=O | 71
27 | CC(C)[C@H](NC(=O)[C@H](CCC(=O)O)NC(=O)OCc1ccccc1)C(=O)NN(CC(=O)O)C(=O)[C@@H]1O[C@H]1C(=O)N[C@@H](Cc1ccccc1)C(N)=O | 25
28 | CC(C)[C@H](NC(=O)C(CCC(=O)O)NC(=O)[C@H](CC(=O)O)NC(=O)OCc1ccccc1)C(=O)NN(CC(=O)O)C(=O)[C@H]1O[C@@H]1C(=O)NCc1ccccc1 (some centres not stated) | 6000
29 | CC(C)[C@H](NC(=O)CCc1ccccc1)C(=O)N[C@@H](C)C(=O)NN(CC(=O)O)C(=O)[C@H]1O[C@@H]1C(=O)N[C@@H](Cc1ccc(O)cc1)C(N)=O | 11
30 | CC(C)[C@H](NC(=O)CCc1ccccc1)C(=O)N[C@@H](C)C(=O)NN(CC(=O)O)C(=O)[C@H]1O[C@@H]1C(=O)N[C@@H](C)C(=O)NCc1ccccc1 | 25
31 | CC(C)[C@H](NC(=O)CCc1ccccc1)C(=O)N[C@@H](C)C(=O)NN(CC(=O)O)C(=O)[C@H]1O[C@@H]1C(=O)OCCc1ccccc1 | 240
32 | CC[C@H](C)[C@H](NC(=O)OCc1ccccc1)C(=O)N[C@@H](CCC(=O)O)C(=O)N[C@H](C(=O)NN(CC(=O)O)C(=O)[C@@H]1O[C@H]1C(=O)OCc1ccccc1)[C@@H](C)O | 45400
33 | CC[C@H](C)[C@H](NC(=O)OCc1ccccc1)C(=O)N[C@@H](CCC(=O)O)C(=O)N[C@H](C(=O)NN(CC(=O)O)C(=O)[C@@H]1O[C@H]1C(=O)NCc1ccccc1)[C@@H](C)O | 60100
34 | CC(C)[C@H](NC(=O)C(CCC(=O)O)NC(=O)[C@H](CC(=O)O)NC(=O)OCc1ccccc1)C(=O)NN(CC(=O)O)C(=O)[C@H]1O[C@@H]1C(=O)OCc1ccccc1 (some centres not stated) | 12700
35 | CC(C)[C@H](NC(=O)CCc1ccccc1)C(=O)N[C@@H](C)C(=O)NN(CC(=O)O)C(=O)[C@H]1O[C@@H]1C(=O)NCc1ccccc1 | 155
36 | CC(C)[C@H](NC(=O)CCc1ccccc1)C(=O)N[C@@H](C)C(=O)NN(CC(=O)O)C(=O)[C@H]1O[C@@H]1C(=O)N[C@@H](Cc1ccccc1)C(N)=O | 65

biological target: Caspase-8 (Homo sapiens) (UniProt Q14790); test: Second-order inhibition rate of caspase-8 was determined by progress curve method; summary of the method: as §1
Sequence (Q14790 217-374 limits assumed): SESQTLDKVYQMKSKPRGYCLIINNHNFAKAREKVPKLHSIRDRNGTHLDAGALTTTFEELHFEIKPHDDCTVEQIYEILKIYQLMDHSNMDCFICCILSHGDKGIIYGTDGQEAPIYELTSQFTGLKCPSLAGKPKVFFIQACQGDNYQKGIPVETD
Sequence (Q14790 385-479 limits assumed): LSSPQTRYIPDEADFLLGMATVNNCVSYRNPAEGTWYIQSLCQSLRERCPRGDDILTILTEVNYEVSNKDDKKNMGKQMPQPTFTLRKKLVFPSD

Row | SMILES | k2 [M⁻¹ s⁻¹]
37 | CC(C)C[C@H](NC(=O)OCc1ccccc1)C(=O)NC(CCC(=O)O)C(=O)N[C@H](C(=O)NN(CC(=O)O)C(=O)[C@H]1O[C@@H]1C(=O)OCc1ccccc1)[C@@H](C)O (some centres not stated) | 72700
38 | CC(C)C[C@H](NC(=O)[C@H]1O[C@@H]1C(=O)N(CC(=O)O)NC(=O)[C@H](C)NC(=O)[C@@H](NC(=O)CCc1ccccc1)C(C)C)C(N)=O | 315
39 | CC(C)[C@H](NC(=O)C(CCC(=O)O)NC(=O)[C@H](CC(=O)O)NC(=O)OCc1ccccc1)C(=O)NN(CC(=O)O)C(=O)[C@H]1O[C@@H]1C(=O)NCc1ccccc1 (some centres not stated) | 84400
40 | CC(C)[C@H](NC(=O)CCc1ccccc1)C(=O)N[C@@H](C)C(=O)NN(CC(=O)O)C(=O)[C@H]1O[C@@H]1C(=O)N[C@@H](Cc1ccc(O)cc1)C(N)=O | 125
41 | CC(C)[C@H](NC(=O)CCc1ccccc1)C(=O)N[C@@H](C)C(=O)NN(CC(=O)O)C(=O)[C@H]1O[C@@H]1C(=O)N[C@@H](C)C(=O)NCc1ccccc1 | 140
42 | CC(C)[C@H](NC(=O)CCc1ccccc1)C(=O)N[C@@H](C)C(=O)NN(CC(=O)O)C(=O)[C@H]1O[C@@H]1C(=O)OCCc1ccccc1 | 3780
43 | CC[C@H](C)[C@H](NC(=O)OCc1ccccc1)C(=O)N[C@@H](CCC(=O)O)C(=O)N[C@H](C(=O)NN(CC(=O)O)C(=O)[C@@H]1O[C@H]1C(=O)OCc1ccccc1)[C@@H](C)O | 4560
44 | CC[C@H](C)[C@H](NC(=O)OCc1ccccc1)C(=O)N[C@@H](CCC(=O)O)C(=O)N[C@H](C(=O)NN(CC(=O)O)C(=O)[C@@H]1O[C@H]1C(=O)NCc1ccccc1)[C@@H](C)O | 6500
45 | CC(C)[C@H](NC(=O)C(CCC(=O)O)NC(=O)[C@H](CC(=O)O)NC(=O)OCc1ccccc1)C(=O)NN(CC(=O)O)C(=O)[C@H]1O[C@@H]1C(=O)OCc1ccccc1 (some centres not stated) | 188000
46 | CC(C)[C@H](NC(=O)CCc1ccccc1)C(=O)N[C@@H](C)C(=O)NN(CC(=O)O)C(=O)[C@H]1O[C@@H]1C(=O)NCc1ccccc1 | 9360
47 | CC(C)[C@H](NC(=O)CCc1ccccc1)C(=O)N[C@@H](C)C(=O)NN(CC(=O)O)C(=O)[C@H]1O[C@@H]1C(=O)N[C@@H](Cc1ccccc1)C(N)=O | 390
